Experimental data taken from ChEMBL document CHEMBL1122210, “(2-Chloroethyl)nitrosourea congeners of amino acid amides” (J Med Chem, 1982).

System: L1210
Assay: Tested for ratio of maximal effective dose/the dose which gives 30% ILS against mouse leukemia L1210 cells
Assay type: cell-based
Conditions: not given
How it was run: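 In the L1210 model (male BDF1 mice, 10⁶ cells ip, ip dosing in distilled water once daily on days 1–3), therapeutic index is the maximal effective dose divided by the dose giving 30% ILS. ILS = 100(T/C-1), 60-day survivors included.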

SMILES | Therapeutic index
CSCCC(NC(=O)N(CCCl)N=O)C(N)=O (centres undefined) | 5.9
NC(=O)C(Cc1ccccc1)NC(=O)N(CCCl)N=O (centres undefined) | 3.8
CC(C)C(NC(=O)N(CCCl)N=O)C(N)=O (centres undefined) | 15.7
NC(=O)CC(NC(=O)N(CCCl)N=O)C(N)=O (centres undefined) | 15.7
NC(=O)CCCNC(=O)N(CCCl)N=O | 7.3
NC(=O)CCNC(=O)N(CCCl)N=O | 15.2
NC(=O)CNC(=O)N(CCCl)N=O | 36.4
NC(=O)C1CCCN1C(=O)N(CCCl)N=O (centres undefined) | 5.6
NC(=O)C(CO)NC(=O)N(CCCl)N=O (centres undefined) | 40
CC(C)CC(NC(=O)N(CCCl)N=O)C(N)=O (centres undefined) | 11.4
CC(NC(=O)N(CCCl)N=O)C(N)=O (centres undefined) | 14.3
CC(O)C(NC(=O)N(CCCl)N=O)C(N)=O (centres undefined) | 40
NC(=O)C(Cc1ccc(O)cc1)NC(=O)N(CCCl)N=O (centres undefined) | 10
CN(CC(N)=O)C(=O)N(CCCl)N=O [SARCNU] | 15.5

System: L1210
Assay: Tested for Percent increase in life span against mouse leukemia L1210 cells
Assay type: functional
Conditions: not given
How it was run: (§1)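 Male BDF1 hybrid mice inoculated ip with 10⁶ L1210 lymphoid leukemia cells; compounds dissolved in distilled water, given ip once daily for 3 days starting 24 h after implantation (day 1). %ILS = 100(T/C−1) versus untreated tumor-bearing controls, counting 60-day survivors; 60-day survivors tallied per treated group.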

SMILES | ILS [%]
CSCCC(NC(=O)N(CCCl)N=O)C(N)=O (centres undefined) | 277.8
NC(=O)C(Cc1ccccc1)NC(=O)N(CCCl)N=O (centres undefined) | >445.7
CC(C)C(NC(=O)N(CCCl)N=O)C(N)=O (centres undefined) | >757.1
NC(=O)CC(NC(=O)N(CCCl)N=O)C(N)=O (centres undefined) | >494.4
NC(=O)CCCNC(=O)N(CCCl)N=O | >733.3
NC(=O)CCNC(=O)N(CCCl)N=O | >733.3
NC(=O)CNC(=O)N(CCCl)N=O | >679.2
NC(=O)C1CCCN1C(=O)N(CCCl)N=O (centres undefined) | >250
NC(=O)C(CO)NC(=O)N(CCCl)N=O (centres undefined) | >757.1
CC(C)CC(NC(=O)N(CCCl)N=O)C(N)=O (centres undefined) | >757.1
CC(NC(=O)N(CCCl)N=O)C(N)=O (centres undefined) | >710.8
CC(O)C(NC(=O)N(CCCl)N=O)C(N)=O (centres undefined) | >757.1
NC(=O)C(Cc1ccc(O)cc1)NC(=O)N(CCCl)N=O (centres undefined) | >342.5
CN(CC(N)=O)C(=O)N(CCCl)N=O [SARCNU] | >710

System: not listed separately
Assay: Tested in vitro for Half- life period of the compound
Assay type: ADME
Conditions: not given

SMILES | half-life [min]
CSCCC(NC(=O)N(CCCl)N=O)C(N)=O (centres undefined) | 38.1
NC(=O)C(Cc1ccccc1)NC(=O)N(CCCl)N=O (centres undefined) | 49.9
CC(C)C(NC(=O)N(CCCl)N=O)C(N)=O (centres undefined) | 44.5
NC(=O)CC(NC(=O)N(CCCl)N=O)C(N)=O (centres undefined) | 32.1
NC(=O)CCCNC(=O)N(CCCl)N=O | 72.5
NC(=O)CCNC(=O)N(CCCl)N=O | 61
NC(=O)CNC(=O)N(CCCl)N=O | 44
NC(=O)C1CCCN1C(=O)N(CCCl)N=O (centres undefined) | 295
NC(=O)C(CO)NC(=O)N(CCCl)N=O (centres undefined) | 19.8
CC(C)CC(NC(=O)N(CCCl)N=O)C(N)=O (centres undefined) | 48.3
CC(NC(=O)N(CCCl)N=O)C(N)=O (centres undefined) | 37
CC(O)C(NC(=O)N(CCCl)N=O)C(N)=O (centres undefined) | 23.3
CN(CC(N)=O)C(=O)N(CCCl)N=O [SARCNU] | 330

System: L1210
Assay: Tested for Maximal effective dose against mouse leukemia L1210 cells
Assay type: functional
Conditions: not given
How it was run: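 Male BDF1 hybrid mice inoculated ip with 10⁶ L1210 lymphoid leukemia cells; compounds in distilled water given ip once daily for 3 days starting 24 h after implantation (day 1). Percent ILS = 100(T/C-1) versus untreated tumor-bearing controls, counting 60-day survivors. Maximal effective dose recorded.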

SMILES | maximal effective dose [mg/kg/day]
CSCCC(NC(=O)N(CCCl)N=O)C(N)=O (centres undefined) | 16
NC(=O)C(Cc1ccccc1)NC(=O)N(CCCl)N=O (centres undefined) | 32
CC(C)C(NC(=O)N(CCCl)N=O)C(N)=O (centres undefined) | 8
NC(=O)CC(NC(=O)N(CCCl)N=O)C(N)=O (centres undefined) | 8
NC(=O)CCCNC(=O)N(CCCl)N=O | 16
NC(=O)CCNC(=O)N(CCCl)N=O | 16
NC(=O)CNC(=O)N(CCCl)N=O | 16
NC(=O)C1CCCN1C(=O)N(CCCl)N=O (centres undefined) | 64
NC(=O)C(CO)NC(=O)N(CCCl)N=O (centres undefined) | 8
CC(C)CC(NC(=O)N(CCCl)N=O)C(N)=O (centres undefined) | 24
CC(NC(=O)N(CCCl)N=O)C(N)=O (centres undefined) | 8
CC(O)C(NC(=O)N(CCCl)N=O)C(N)=O (centres undefined) | 8
NC(=O)C(Cc1ccc(O)cc1)NC(=O)N(CCCl)N=O (centres undefined) | 16
CN(CC(N)=O)C(=O)N(CCCl)N=O [SARCNU] | 225

System: not listed separately
Assay: Tested for the toxicity after ip administration in SLC-BDF1 male mice
Assay type: organism-based
Conditions: SLC-BDF1, mouse, in vivo
How it was run: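 SLC-BDF1 male mice, 5 weeks old, six per group, single intraperitoneal injection; deaths observed for 21 days; LD50 with 95% fiducial limits by the Litchfield-Wilcoxon method.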

SMILES | LD50 [mg/kg]
NC(=O)CNC(=O)N(CCCl)N=O | 21.2
NC(=O)C1CCCN1C(=O)N(CCCl)N=O (centres undefined) | 220
CN(CC(N)=O)C(=O)N(CCCl)N=O [SARCNU] | 392

System: L1210
Assay: Tested for Number of 60 days survivors per 5 treated mice against mouse leukemia L1210 cells
Assay type: functional
Conditions: not given
How it was run: as §1

SMILES | Survivors
CSCCC(NC(=O)N(CCCl)N=O)C(N)=O (centres undefined) | 0
NC(=O)C(Cc1ccccc1)NC(=O)N(CCCl)N=O (centres undefined) | 1
CC(C)C(NC(=O)N(CCCl)N=O)C(N)=O (centres undefined) | 5
NC(=O)CC(NC(=O)N(CCCl)N=O)C(N)=O (centres undefined) | 2
NC(=O)CCCNC(=O)N(CCCl)N=O | 5
NC(=O)CCNC(=O)N(CCCl)N=O | 5
NC(=O)CNC(=O)N(CCCl)N=O | 5
NC(=O)C1CCCN1C(=O)N(CCCl)N=O (centres undefined) | 1
NC(=O)C(CO)NC(=O)N(CCCl)N=O (centres undefined) | 5
CC(C)CC(NC(=O)N(CCCl)N=O)C(N)=O (centres undefined) | 5
CC(NC(=O)N(CCCl)N=O)C(N)=O (centres undefined) | 5
CC(O)C(NC(=O)N(CCCl)N=O)C(N)=O (centres undefined) | 5
NC(=O)C(Cc1ccc(O)cc1)NC(=O)N(CCCl)N=O (centres undefined) | 2
CN(CC(N)=O)C(=O)N(CCCl)N=O [SARCNU] | 5

System: L1210
Assay: Tested for Mean survival days against mouse leukemia L1210 cells
Assay type: functional
Conditions: not given
How it was run: as §1

SMILES | Mean survival days
CSCCC(NC(=O)N(CCCl)N=O)C(N)=O (centres undefined) | 27.2
NC(=O)C(Cc1ccccc1)NC(=O)N(CCCl)N=O (centres undefined) | >38.2
CC(C)C(NC(=O)N(CCCl)N=O)C(N)=O (centres undefined) | >60
NC(=O)CC(NC(=O)N(CCCl)N=O)C(N)=O (centres undefined) | >42.8
NC(=O)CCCNC(=O)N(CCCl)N=O | >60
NC(=O)CCNC(=O)N(CCCl)N=O | >60
NC(=O)CNC(=O)N(CCCl)N=O | >60
NC(=O)C1CCCN1C(=O)N(CCCl)N=O (centres undefined) | >25.2
NC(=O)C(CO)NC(=O)N(CCCl)N=O (centres undefined) | >60
CC(C)CC(NC(=O)N(CCCl)N=O)C(N)=O (centres undefined) | >60
CC(NC(=O)N(CCCl)N=O)C(N)=O (centres undefined) | >60
CC(O)C(NC(=O)N(CCCl)N=O)C(N)=O (centres undefined) | >60
NC(=O)C(Cc1ccc(O)cc1)NC(=O)N(CCCl)N=O (centres undefined) | >35.4
CN(CC(N)=O)C(=O)N(CCCl)N=O [SARCNU] | >60

System: not listed separately
Assay: Tested for the toxicity after iv administration in SLC-BDF1 male mice
Assay type: organism-based
Conditions: SLC-BDF1, mouse, in vivo
How it was run: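 SLC-BDF1 male mice, 5 weeks old, six per group, single intravenous injection; deaths observed for 21 days; LD50 with 95% fiducial limits by the Litchfield-Wilcoxon method.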

SMILES | LD50 [mg/kg]
NC(=O)CNC(=O)N(CCCl)N=O | 22.4
NC(=O)C1CCCN1C(=O)N(CCCl)N=O (centres undefined) | 195
CN(CC(N)=O)C(=O)N(CCCl)N=O [SARCNU] | 427
